According to ChEMBL document CHEMBL1138624, “Design, synthesis, and quantitative structure-activity relationship of cytotoxic gamma-carboline derivatives” (Bioorg Med Chem, 2009):

Key:
Type in all cases: functional, cell-based
HCT-116 = assay: Cytotoxicity against human HCT116 cells after 48 hrs by MTT assay; conditions: HCT-116, 48 h
Summary of the method: (§1)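 Cell lines sourced from Shanghai Institute of Pharmaceutical Industry; K562R is a multidrug-resistant subline. Cells exposed to compound for 48 h, then MTT in RPMI-1640 added with a further 4 h at 37 °C. Formazan dissolved in DMSO, absorbance read at 570 nm. Triplicate wells in three independent experiments. IC50 (50% inhibition of viability) from dose-effect analysis, reported as mean of three experiments.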

MCF7 = assay: Cytotoxicity against human MCF7 cells after 48 hrs by MTT assay; conditions: MCF7, 48 h; summary of the method: as §1
A549 = assay: Cytotoxicity against human A549 cells after 48 hrs by MTT assay; conditions: A549, 48 h; summary of the method: as §1
[1] = Cytotoxicity against human SGC cells after 48 hrs by MTT assay; summary of the method: as §1
K562 [2] = assay: Cytotoxicity against multidrug-resistant human K562 cells after 48 hrs by MTT assay; conditions: K562, 48 h; summary of the method: as §1
K562 [3] = assay: Cytotoxicity against human K562 cells after 48 hrs by MTT assay; conditions: K562, 48 h; summary of the method: as §1

SMILES	IC50 (HCT-116) [µM]	IC50 (MCF7) [µM]	IC50 (A549) [µM]	IC50 [1] [µM]	IC50 (K562 [2]) [µM]	IC50 (K562 [3]; read-out: IC50) [µM]	IC50 (K562 [3]; read-out: pIC50 (converted)) [µM]
COc1ccc(OS(=O)(=O)c2ccc3[nH]c4ccncc4c3c2)cc1	23.9	16	22.6	21.4	5.7	6.6	6.61
CCn1c2ccncc2c2cc(NC(=O)c3cccnc3)ccc21	87.2	18.1	73.5	50.9	40.6	14.5	14.5
CCn1c2ccncc2c2cc(NC(=O)c3cc(OC)c(OC)c(OC)c3)ccc21	–	–	15.9	16.1	–	13.6	13.6
CCn1c2ccncc2c2cc(NC(=O)c3ccc(S(C)(=O)=O)cc3)ccc21	> 100	22.8	> 100	36	96.6	22.9	22.9
CCN(c1cc(OC)c(OC)c(OC)c1)S(=O)(=O)c1ccc2c(c1)c1cnccc1n2CC	10.2	2.07	33.9	13.8	3.02	1.02	1.02
CCn1c2ccncc2c2cc(S(=O)(=O)Nc3ccncc3)ccc21	> 100	> 100	> 100	> 100	> 100	> 100	–
COc1ccccc1OS(=O)(=O)c1ccc2[nH]c3ccncc3c2c1	64.1	24.7	32	54.3	15.3	14.1	14.1
CCn1c2ccncc2c2cc(S(=O)(=O)Nc3cc(OC)c(OC)c(OC)c3)ccc21	32.3	5.8	> 100	> 100	> 100	6.09	6.1
CCn1c2ccncc2c2cc(S(=O)(=O)Nc3ccccc3)ccc21	13.7	0.88	> 100	8	> 100	20.7	20.7
CCn1c2ccncc2c2cc(NC(=O)c3ccc(Br)cc3)ccc21	> 100	11.9	> 100	71.2	15.6	13.2	13.2
O=S(=O)(Nc1cccc2ncccc12)c1ccc2[nH]c3ccncc3c2c1	30.8	23.7	22.8	95.4	18.5	12.7	12.7
O=S(=O)(Oc1ccccc1)c1ccc2[nH]c3ccncc3c2c1	45.2	38.6	> 100	> 100	48.9	77.4	77.4
CCN(c1cc(OC)c(OC)c(OC)c1)S(=O)(=O)c1ccc2c(c1)c1c[n+](CC)ccc1n2CC	> 100	> 100	> 100	> 100	> 100	> 100	–
CCn1c2ccncc2c2cc(NC(=O)c3ccccc3O)ccc21	> 100	20.9	> 100	19.2	22.9	12.7	12.7
CCn1c2ccncc2c2cc(S(=O)(=O)Nc3ccc4c(ccn4C)c3)ccc21	23.2	4.99	73.5	73.2	16.8	12.2	12.2
CCn1c2ccncc2c2cc(NC(=O)c3ccc(OC)cc3)ccc21	50.7	4.92	72	21.3	5.15	11.3	11.3
O=[N+]([O-])c1ccc(OS(=O)(=O)c2ccc3[nH]c4ccncc4c3c2)cc1	21	10.8	17.5	7.15	8.34	27.9	27.9
COc1cc(OS(=O)(=O)c2ccc3[nH]c4ccncc4c3c2)cc(OC)c1OC	0.77	0.86	–	0.15	2.62	4.5	4.5
O=S(=O)(Oc1cccc(Cl)c1)c1ccc2[nH]c3ccncc3c2c1	42.7	47.5	43.6	5.82	8.42	13.2	13.2
CCn1c2ccncc2c2cc(NC(=O)c3ccccc3)ccc21	> 100	11.8	> 100	26.5	10.6	26.2	26.2
O=S(=O)(Oc1cccc2ccccc12)c1ccc2[nH]c3ccncc3c2c1	39.4	14.3	33.4	23.3	10.7	25.9	25.9
CCn1c2ccncc2c2cc(NC(=O)c3ccccc3Cl)ccc21	2.63	6.52	37.3	20.8	22.9	8.58	8.57
COc1cc(NS(=O)(=O)c2ccc3[nH]c4ccncc4c3c2)cc(OC)c1OC	16.9	19.2	48.2	> 100	73.4	11.3	11.3
Nc1ccc(OS(=O)(=O)c2ccc3[nH]c4ccncc4c3c2)cc1	20.9	16.6	10.1	2.12	5.95	18.4	18.5
O=S(=O)(Oc1ccc(Cl)cc1)c1ccc2[nH]c3ccncc3c2c1	32	26.3	47.3	39.7	13.9	20.5	20.5
